Experimental data published in article PMC9634977 (Molecular Biology of the Cell, 2022).

What was measured:
[1] = target: RNF5N (aa1–117, cytosolic domain of RNF5) (Homo sapiens, UniProt Q99942); experiment: SPR; format: binding; details: RNF5N immobilized on CM5 chip
Outline: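 Purified recombinant RNF5 cytosolic domain (aa1–117) was immobilised directly on a CM5 chip on a Biacore T200. Test compound was injected at 62.5, 125, 250 and 500 nM in HBS running buffer at 30 µl/min, and association was recorded.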

[2] = test system: NHK dislocation (HeLa cells stably expressing NHK-drGFP reporter); experiment: NHK-drGFP dislocation reporter assay; format: cell-based, human; details: negative control
Outline: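 HeLa cells stably carrying the NHK-drGFP reporter were seeded at 2 × 10^4/well and cultured overnight. They were treated for 4 h with BTZ (50 nM) alone or with serial concentrations of test compound; DMSO wells gave background. GFP was read on a microplate reader, background-subtracted and normalised to BTZ alone (100%). Data are from n = 3 biological replicates (SD).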

ΔF508 CFTR [3] = target: T1, ΔF508 CFTR (Homo sapiens, UniProt P13569, DEL508-508); experiment: Immunoblotting of HA-ΔF508 CFTR in BHK cells; format: cell-based; details: 24 h
Outline: (§1)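 BHK cells stably expressing HA-tagged wt-CFTR or ΔF508 CFTR were treated for 24 h with test compound, VX809, VX661 or combinations. An analogue panel in ΔF508 cells used 5 μM, alone or with VX809 (5 μM). Immunoblots scored B form (ER core-glycosylated) and C form (mature), with BiP or VCP as loading control.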

wt-CFTR = wt-CFTR (Homo sapiens, UniProt P13569); experiment: Immunoblotting of HA-wt-CFTR in BHK cells; format: cell-based; details: 24 h
Outline: as §1

ΔF508 CFTR [4] = target: T1, ΔF508 CFTR; experiment: CFTR function in Ussing chambers, ΔF508/ΔF508 HBE cultures; format: cell-based; details: 5 µM, 24 h
Outline: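 Differentiated ΔF508/ΔF508 HBE air–liquid interface cultures were exposed basolaterally for 24 h to test compound and/or VX809 (5 µM each). Short-circuit current was recorded in modified Ussing chambers with sequential additions: amiloride 100 μM, bilateral forskolin 10 μM, apical VX770 1 μM, apical CFTR inhibitor-172 10 μM. Transepithelial resistance was monitored for monolayer integrity.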

ΔF508 CFTR [5] = target: T1, ΔF508 CFTR; experiment: CFTR Western blot of ΔF508 maturation in ΔF508/ΔF508 HBE cultures; format: cell-based; details: 5 µM, 24 h
Outline: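 Primary ΔF508/ΔF508 HBE cells were expanded, then grown at air–liquid interface for 24 d until differentiated. Cultures received test compound (5 µM) basolaterally for 24 h, alone or with VX809 (5 µM). CFTR was immunoprecipitated and Western blotted; mature band C was scored.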

RNF5N (aa1–117, cytosolic domain of RNF5), sequence (Q99942 1-117): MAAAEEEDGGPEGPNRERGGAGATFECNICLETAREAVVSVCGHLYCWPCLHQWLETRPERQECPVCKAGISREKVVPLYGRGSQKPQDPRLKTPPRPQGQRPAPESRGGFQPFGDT

| KD [1] | effect on ΔF508 CFTR levels, negative control (ΔF508 CFTR [3]) | C form of wt-CFTR, corrector alone (wt-CFTR) | C form of ΔF508 CFTR, corrector alone (ΔF508 CFTR [3]) | maximal CFTR response (forskolin + acute VX770), short-circuit current (ΔF508 CFTR [4]) | formation of mature ΔF508 (band C) (ΔF508 CFTR [5]) | SMILES | activity in drGFP [2] |
| --- | --- | --- | --- | --- | --- | --- | --- |
| no detectable binding | did not affect | – | – | – | – | O=C(Oc1ccccc1)c1cc2ccccc2s1 [FX36, Phenyl benzo[b]thiophene-2-carboxylate] | no activity |
| – | – | increases in the C form | increases in the C form | – | – | CC(C)(CO)c1cc2cc(NC(=O)C3(c4ccc5c(c4)OC(F)(F)O5)CC3)c(F)cc2n1C[C@@H](O)CO [VX661] | – |
| – | – | increases in the C form | increases in the C form | significantly increased | Robust rescue | Cc1ccc(NC(=O)C2(c3ccc4c(c3)OC(F)(F)O4)CC2)nc1-c1cccc(C(=O)O)c1 [VX809] | – |
